Measured values from ChEMBL document CHEMBL3580561, “Mitigation of Acetylcholine Esterase Activity in the 1,7-Diazacarbazole Series of Inhibitors of Checkpoint Kinase 1” (J Med Chem, 2015).

Columns and labels:
Mus musculus [1] = test: (§1) AUC in CD1 mouse at 5 mg/kg, po suspension at pH 6.5; type: ADME, organism-based; conditions: mouse, in vivo, pH 6.5, 5 mg/kg
[2] = Plasma protein binding in Sprague-Dawley rat; type: ADME, cell-free; conditions: read-out: PPB (converted)
[3] = Volume of distribution at steady state in Sprague-Dawley rat at 1 mg/kg, iv solution at pH 4.5; type: ADME, organism-based; conditions: in vivo, read-out: Vdss
[4] = Volume of distribution at steady state in cynomolgus monkey at 1 mg/kg, iv solution at pH 4.5; type: ADME, organism-based, Macaca fascicularis; conditions: in vivo, read-out: Vdss
[5] = Oral bioavailability in Sprague-Dawley rat at 5 mg/kg suspension at pH 6.5; type: ADME, organism-based; conditions: in vivo
[6] = Clearance in cynomolgus monkey at 1 mg/kg, iv solution at pH 4.5; type: ADME, organism-based, Macaca fascicularis; conditions: in vivo
Mus musculus [7] = test: (§2) Oral bioavailability in CD1 mouse at 5 mg/kg suspension at pH 6.5; type: ADME, organism-based; conditions: mouse, in vivo, pH 6.5, 5 mg/kg
[8] = Plasma protein binding in Beagle dog; type: ADME, cell-free, Canis lupus familiaris; conditions: read-out: PPB (converted)
HT-29 [9] = test: Cytotoxicity against human HT-29 cells assessed as 10-fold reduction of gemcitabine IC50 after 72 hrs by Isobologram assay relative to untreated control; type: functional
In short: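 HT-29 cells exposed 72 h to a range of gemcitabine hydrochloride concentrations, alone or combined with varying ChK1 inhibitor concentrations. Viability read by CellTiter-Glo luminescence. […] Synergy judged by combination index or Bliss independence analysis.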

[10] = Plasma protein binding in CD1 mouse; type: ADME, cell-free; conditions: read-out: PPB (converted)
[11] = AUC in Beagle dog at 2 mg/kg, po suspension at pH 6.5; type: ADME, organism-based, Canis lupus familiaris; conditions: in vivo
HT-29 [12] = test: Potentiation of gemcitabine-induced anticancer activity in human HT-29 cells xenografted in NCr nude mouse assessed as reduction in tumor volume measured after four cycles with 60 mg/kg, ip gemcitabine at four day intervals at 50 mg/kg, po; type: functional; parameters: scale not given: the % may be the effect or the level left
In short: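 NCr nude mice, 8–12 weeks old, inoculated with 5×10^6 HT-29 cells in HEPES-buffered saline:Matrigel 50:50. Volume-matched cohorts formed at 125–250 mm³. Gemcitabine 60 mg/kg given i.p. in saline. Inhibitor given orally in 0.5% methylcellulose/0.2% Tween 80 suspension 24 h later. Four cycles at four-day intervals. Tumor volume monitored. %TGI by linear mixed-effect modeling; two-way ANOVA with Tukey test.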

Mus musculus [13] = test: Toxicity in human HT-29 cells xenografted in NCr nude mouse assessed as body weight change measured after four cycles with 60 mg/kg, ip gemcitabine at four day intervals at 50 mg/kg, po; type: organism-based; conditions: in vivo
In short: (§3)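 NCr nude mice aged 8–12 weeks were inoculated with 5×10^6 HT-29 cells in HEPES-buffered saline:Matrigel 50:50. At 125–250 mm³, tumors were split into volume-matched cohorts (n=5 or 10). Gemcitabine in saline was given i.p., and the inhibitor as an MCT suspension by oral gavage 24 h later. Tumor volume and body weight were monitored. %TGI was derived by linear mixed-effect modeling, with two-way ANOVA/Tukey for p-values.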

[14] = Clearance in Sprague-Dawley rat at 1 mg/kg, iv solution at pH 4.5; type: ADME, organism-based; conditions: in vivo
[15] = AUC in cynomolgus monkey at 2 mg/kg, po suspension at pH 6.5; type: ADME, organism-based, Macaca fascicularis; conditions: in vivo
HT-29 [16] = test: Potentiation of gemcitabine-induced anticancer activity in human HT-29 cells xenografted in po treated NCr nude mouse assessed as reduction in tumor volume measured after four cycles with 60 mg/kg, ip gemcitabine at four day intervals; type: functional, organism-based; in short: as §3
[17] = Plasma protein binding in cynomolgus monkey; type: ADME, cell-free, Macaca fascicularis; conditions: read-out: PPB (converted)
HT-29 [18] = test: Cytotoxicity against human HT-29 cells assessed as 10-fold reduction of gemcitabine IC50 after 72 hrs by Isobologram assay; type: functional; conditions: HT-29, 72 h
In short: (§4)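 HT-29 cells exposed 72 h to a range of gemcitabine concentrations, alone or combined with a range of ChK1 inhibitor concentrations. Viability read by CellTiter-Glo luminescence. […] Synergy assessed by combination index or Bliss independence.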

[19] = molecular target: T1, Serine/threonine-protein kinase Chk1 (Homo sapiens, UniProt O14757); test: Inhibition of human recombinant Chk1 using biotinylated AKT substrate after 30 mins by Alphascreen biochemical assay
T1 sequence (O14757 whole entry): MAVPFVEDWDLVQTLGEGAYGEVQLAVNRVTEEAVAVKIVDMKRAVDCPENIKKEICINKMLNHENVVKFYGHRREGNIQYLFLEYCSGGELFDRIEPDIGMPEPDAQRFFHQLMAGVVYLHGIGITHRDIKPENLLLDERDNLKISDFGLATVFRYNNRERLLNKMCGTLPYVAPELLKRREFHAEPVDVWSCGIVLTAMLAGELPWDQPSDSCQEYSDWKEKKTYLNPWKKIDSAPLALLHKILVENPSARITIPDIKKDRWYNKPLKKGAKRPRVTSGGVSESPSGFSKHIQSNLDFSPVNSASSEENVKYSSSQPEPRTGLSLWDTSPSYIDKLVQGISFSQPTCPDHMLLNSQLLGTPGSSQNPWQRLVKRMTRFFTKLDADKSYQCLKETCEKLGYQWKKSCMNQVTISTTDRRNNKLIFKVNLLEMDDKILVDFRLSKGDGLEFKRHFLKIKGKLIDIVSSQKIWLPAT

[20] = Cmax in Sprague-Dawley rat at 5 mg/kg, po suspension at pH 6.5; type: ADME, organism-based; parameters: dose 5 mg/kg, route oral; conditions: in vivo
[21] = Clearance in Beagle dog at 1 mg/kg, iv solution at pH 4.5; type: ADME, organism-based, Canis lupus familiaris; conditions: in vivo
HT-29 [22] = test: Potentiation of 60 mg/kg gemcitabine-induced anticancer activity in human HT-29 cells xenografted in po treated mouse assessed as increase in gammaH2AX by Western blot analysis; type: functional, organism-based
In short: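 HT-29 xenograft mice (n=4 per randomized group) got gemcitabine 60 mg/kg or saline. After 24 h they received an oral inhibitor dose in MCT (0.5% methylcellulose/0.2% Tween 80) or vehicle. Tumors were excised 16 h later, flash-frozen and lysed. Western blots (25 μg/lane) were probed for pS139 H2AX and total H2AX with IR-dye detection. The γH2AX:total ratio is expressed as fold-change from the gemcitabine-only group mean.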

[23] = Cmax in Beagle dog at 2 mg/kg, po suspension at pH 6.5; type: ADME, organism-based, Canis lupus familiaris; parameters: dose 2 mg/kg, route oral; conditions: in vivo
[24] = Oral bioavailability in cynomolgus monkey at 2 mg/kg suspension at pH 6.5; type: ADME, organism-based, Macaca fascicularis; conditions: in vivo
Acetylcholinesterase = Acetylcholinesterase (Homo sapiens, UniProt P22303); test: Inhibition of human acetylcholine esterase by horseradish peroxidase-coupled fluorescence assay
In short: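 Human AChE at 0.006 U/ml, with 0.25 μM acetylcholine chloride, 0.06 U/ml choline oxidase, 0.05 U/ml horseradish peroxidase and 200 μM Amplex Red, in proprietary buffer with test compound. Incubated 30 min at 25 °C. Fluorescence read.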

[25] = Oral bioavailability in Beagle dog at 2 mg/kg suspension at pH 6.5; type: ADME, organism-based, Canis lupus familiaris; conditions: in vivo
[26] = molecular target: T1, Serine/threonine-protein kinase Chk1; test: Inhibition of CHK1 in human HT29 cells assessed as phosphorylation of histone H3 after 24 hrs by checkpoint abrogation cellular assay; type: cell-based, HT-29
[27] = Cmax in cynomolgus monkey at 2 mg/kg, po suspension at pH 6.5; type: ADME, organism-based, Macaca fascicularis; parameters: dose 2 mg/kg, route oral; conditions: in vivo
[28] = Cmax in CD1 mouse at 5 mg/kg, po suspension at pH 6.5; type: ADME, organism-based; parameters: dose 5 mg/kg, route oral; conditions: in vivo
[29] = Volume of distribution at steady state in CD1 mouse at 1 mg/kg, iv solution at pH 4.5; type: ADME, organism-based; conditions: in vivo, read-out: Vdss
[30] = Volume of distribution at steady state in Beagle dog at 1 mg/kg, iv solution at pH 4.5; type: ADME, organism-based, Canis lupus familiaris; conditions: in vivo, read-out: Vdss
HT-29 [31] = test: Cytotoxicity against human HT-29 cells after 72 hrs by CellTiter-Glo luminescent assay; type: functional; conditions: HT-29, 72 h; in short: as §4
[32] = AUC in Sprague-Dawley rat at 5 mg/kg, po suspension at pH 6.5; type: ADME, organism-based; conditions: in vivo
[33] = as §1; type: ADME, organism-based; conditions: CD1, mouse, in vivo, 5 mg/kg, pH 6.5
[34] = as §2; type: ADME, organism-based; conditions: CD1, mouse, in vivo, 5 mg/kg, pH 6.5
Mus musculus [35] = test: Toxicity in human HT-29 cells xenografted in NCr nude mouse assessed as body weight change measured after five cycles with 120 mg/kg, ip gemcitabine at five day intervals at 50 mg/kg, po; type: organism-based; conditions: in vivo; in short: as §3
HT-29 [36] = test: Potentiation of gemcitabine-induced anticancer activity in human HT-29 cells xenografted in po treated NCr nude mouse assessed as reduction in tumor volume measured after five cycles with 120 mg/kg, ip gemcitabine at five day intervals; type: functional, organism-based; in short: as §3
[37] = Clearance in CD1 mouse at 1 mg/kg, iv solution at pH 4.5; type: ADME, organism-based; conditions: in vivo

Acetylcholinesterase, sequence (P22303 whole entry): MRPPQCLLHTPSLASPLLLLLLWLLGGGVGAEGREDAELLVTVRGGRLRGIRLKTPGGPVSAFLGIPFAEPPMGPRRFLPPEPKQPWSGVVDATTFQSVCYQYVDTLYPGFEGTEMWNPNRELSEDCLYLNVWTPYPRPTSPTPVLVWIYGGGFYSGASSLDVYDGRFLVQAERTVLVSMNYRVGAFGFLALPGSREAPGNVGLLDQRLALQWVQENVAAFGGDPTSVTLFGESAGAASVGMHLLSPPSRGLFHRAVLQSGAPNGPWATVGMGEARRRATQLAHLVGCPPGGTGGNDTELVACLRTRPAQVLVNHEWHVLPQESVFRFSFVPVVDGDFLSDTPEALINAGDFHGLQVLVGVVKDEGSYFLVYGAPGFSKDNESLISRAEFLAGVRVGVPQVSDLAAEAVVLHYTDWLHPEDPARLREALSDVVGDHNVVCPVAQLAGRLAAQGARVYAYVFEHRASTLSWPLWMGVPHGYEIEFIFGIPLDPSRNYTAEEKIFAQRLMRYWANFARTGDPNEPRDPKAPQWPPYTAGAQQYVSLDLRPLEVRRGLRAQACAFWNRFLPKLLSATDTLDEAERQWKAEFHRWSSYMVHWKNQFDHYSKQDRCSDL

Row | Compound | fraction unbound [2] | Vd [3] [L/kg] | Vd [4] [L/kg] | bioavailability [5] [%] | clearance [6] [mL/min/kg] | fraction unbound [8] | fold change (FC) (HT-29 [9]) | fraction unbound [10] | AUC [11] [µM·h] | clearance [14] [mL/min/kg] | AUC [15] [µM·h] | fraction unbound [17] | EC10 (HT-29 [18]) [nM] | IC50 [19] [nM] | Cmax [20] [nM] | clearance [21] [mL/min/kg] | Activity (HT-29 [22]) | Cmax [23] [nM] | bioavailability [24] [%] | IC50 (Acetylcholinesterase) [nM] | also measured
1 | N#Cc1cc2c(cn1)[nH]c1ncc(-c3ccc(CN4CCC5(CC4)COC5)cc3)cc12 | 0.025 | 7.55 | 17.1 | 116 | 30.8 | 0.052 | > 156 | 0.038 | 3.51 | 27.5 | 0.91 | 0.049 | 16 | 2.5 | 1100 | 10.9 | Dose-dependent effect | 200 | 34 | 2420 | AUC (Mus musculus [1]): 1.33 µM·h; F (Mus musculus [7]): 48.5%; Activity (HT-29 [12]): 111%; Activity (Mus musculus [13]): Non-toxic; Activity (HT-29 [16]): Dose-dependent effect; bioavailability [25]: 46.7%; EC50 [26]: 72.8 nM; Cmax [27]: 86 nM; Cmax [28]: 191 nM; Vd [29]: 7.33 L/kg; Vd [30]: 9.63 L/kg; GI50 (HT-29 [31]): > 2500 nM; AUC [32]: 8.63 µM·h
2 | N#Cc1cc2c(cn1)[nH]c1ncc(-c3ccc(CN4CCCCC4)cc3)cc12 | 0.047 | 6.35 | 25.7 | 67.4 | 45.8 | 0.132 | 870 | 0.05 | 0.101 | 24.7 | 0.869 | 0.117 | 10 | 1 | 520 | 118 | Dose-dependent effect | 21 | 43.8 | 333 | AUC [33]: 2.68 µM·h; bioavailability [34]: 86.5%; Activity (Mus musculus [35]): Non-toxic; Activity (HT-29 [36]): Dose-dependent effect; clearance [37]: 55.8 mL/min/kg; bioavailability [25]: 13.1%; EC50 [26]: 53.2 nM; Cmax [27]: 44 nM; Cmax [28]: 386 nM; Vd [29]: 6.57 L/kg; Vd [30]: 23.4 L/kg; GI50 (HT-29 [31]): 8700 nM; AUC [32]: 6.19 µM·h
